A selection: hits, their analogues and other compounds. The true share with any hit is near 3%.
UBC13 inh: blocks human UBC13 polyubiquitin chain formation; TR-FRET; 330,000 compounds, 0.47% hits; inhibition, % at 20 µM; P61088; in the data active = inhibition above about 45%, passing the limit was not always enough
Target sequence (P61088 whole entry, looked up): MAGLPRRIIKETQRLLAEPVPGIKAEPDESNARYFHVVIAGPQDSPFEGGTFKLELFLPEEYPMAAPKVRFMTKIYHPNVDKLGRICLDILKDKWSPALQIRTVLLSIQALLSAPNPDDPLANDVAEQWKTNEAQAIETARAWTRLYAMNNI
MEKK3 PB1 HTS: raises or lowers MEK5 binding to the human MEKK3 PB1 domain. bead-based flow cytometry, Alexa488-MEK5 binding to MEKK3; actives lie on both sides; 0 = blocked by unlabeled MEK5, 100 = vehicle. binding response (% of control), % at 10 µM. Q99759. 290,000 compounds, 1.4% hits;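 active = binding response more than 3 SD above or below the average of its plate-row segment, actives on both sides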;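 also: Alexa488 bead fluorescence after subtracting the streptavidin-only scavenger bead signal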
Apaf1 inhib: blocks human Apaf-1 apoptosome activity; O14727; reconstituted apoptosome caspase-3 activity, DEVD-Rh110 fluorescence; inhibition, % at 20 µM; 330,000 compounds, 0.71% hits; active = inhibition of at least 40% at 20 µM;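 also: plate controls were DMSO wells for no effect and DEVD-CHO caspase inhibitor wells for full effect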
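System: Apoptosome proteins | Medium: Hepes pH 7.5 with detergent and BSA | Also added: Cytochrome c trigger plus (Z-DEVD)2-Rh110 caspase-3 substrate | Incubation: 30 min compound preincubation, 50 min activation, room temperature | Detection: Rhodamine 110 fluorescence at Ex 480/Em 540 nm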
MEKK2mut PB1 HTS: signal of MEK5 binding to mutant human MEKK2 PB1 domain. percent response, % at 10 µM. 290,000 compounds, 0.35% hits. bead flow cytometry, Alexa488-MEK5 binding to MEKK2 mutant; in the data active = percent response above about 24%, passing the limit was not always enough
MEKK2 WT-MEK5: raises or lowers MEK5 binding to wildtype human MEKK2 PB1 domain | Q9Y2U5 | bead flow cytometry, Alexa488-MEK5 binding to MEKK2 WT; actives lie on both sides | binding response (% of control), % at 10 µM | 290,000 compounds, 1.1% hits | AID 1531; in the data active = binding response below about 67% or above about 130%
UCH37 DUB inh: blocks the human deubiquitinase UCH37 | inhibition, % (concentration not given with the values) | AID 588478 | Q9Y5K5 | purified proteasome/UCH37, Ub-AMC cleavage fluorescence | 330,000 compounds, 0.33% hits;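 active = mean inhibition over replicate wells above about 20%, limit read from the data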;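 also: 0% = compound-free wells with enzyme and 100% = wells lacking proteasome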
Target sequence (Q9Y5K5 whole entry, looked up): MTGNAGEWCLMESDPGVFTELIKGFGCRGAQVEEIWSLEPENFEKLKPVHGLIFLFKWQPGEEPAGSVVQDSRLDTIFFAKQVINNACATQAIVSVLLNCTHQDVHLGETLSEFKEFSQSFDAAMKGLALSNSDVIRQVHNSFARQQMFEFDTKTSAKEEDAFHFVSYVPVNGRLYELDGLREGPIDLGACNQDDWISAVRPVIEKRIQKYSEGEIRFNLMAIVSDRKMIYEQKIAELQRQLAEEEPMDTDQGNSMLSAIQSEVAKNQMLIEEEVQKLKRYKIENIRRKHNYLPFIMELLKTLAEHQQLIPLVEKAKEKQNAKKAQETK
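Reagent: Ub-AMC substrate; assay system: Proteasome-associated human UCH37 deubiquitinase; controls: no-proteasome and no-compound wells; read-out: % inhibition of Ub-AMC cleavage fluorescence; timing: 30 min preincubation with enzyme, 25 min cleavage at room temperature; signal: AMC fluorescence from Ub-AMC cleavage, excitation 355 nm, emission 460 nm; buffer or medium: Tris-HCl pH 7.4 plus ovalbumin, ATP-MgCl2, DTT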
MEKK2wt confirm: raises or lowers MEK5 binding to wildtype human MEKK2, retest. 5,900 compounds, 2.4% hits. binding response (% of control), % at 10 µM. bead flow cytometry, Alexa488-MEK5 binding to MEKK2 WT; actives lie on both sides. shares compounds with MEKK3 PB1 HTS; in the data active = binding response below about 16% or above about 210%; inactive = in between
MEKK2mut-MEK5: signal of MEK5 binding to mutant human MEKK2, retest; shares compounds with MEKK3 PB1 HTS; bead flow cytometry, Alexa488-MEK5 binding to MEKK2 mutant; percent response, % at 10 µM; 5,900 compounds, 2% hits; in the data active = percent response mostly above about 71%, no sharp cut-off; inactive = mostly below about 38%;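 also: higher means compound restores mutant binding toward wildtype level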
MEKK3-MEK5 inh: confirmation of inhibitors of MEK5 binding to human MEKK3; bead flow cytometry, Alexa488-MEK5 binding to MEKK3; hits give low values; binding response (% of control), % at 10 µM; 5,900 compounds, 1.8% hits; shares compounds with MEKK3 PB1 HTS;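 active = binding response below 72% of control, or above a set upper limit, though filed actives all read lower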;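 also: 100% = DMSO only wells and 0% = binding blocked by excess unlabeled MEK5; lower values mean stronger disruption of MEK5 binding to MEKK3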
* = called active by the depositor; [ ] = dose if it differs, or a comment.

For O=C(CSc1ccccc1C(=O)NCc1ccccc1)NC12CC3CC(CC(C3)C1)C2 the results were UBC13 inh -1.8, MEKK3 PB1 HTS 134.0*, Apaf1 inhib 2.4, MEKK2mut PB1 HTS 0.0, MEKK2 WT-MEK5 100.0, UCH37 DUB inh 3.2, MEKK2wt confirm 99.0, MEKK2mut-MEK5 0.0 and MEKK3-MEK5 inh 102.0.
For O=C(CNC(=O)c1cccs1)NCC(=O)OCc1ccc(Cl)cc1 the results were UBC13 inh 6.3, MEKK3 PB1 HTS 90.0, Apaf1 inhib -14.7, MEKK2mut PB1 HTS -2.0, MEKK2 WT-MEK5 96.0 and UCH37 DUB inh 0.7.
Screening CS(=O)(=O)N(Cc1ccccc1)c1ccc(C(=O)NCC2CCCO2)cc1 (stereo not given) returned UBC13 inh 5.3, MEKK3 PB1 HTS 123.0*, Apaf1 inhib 7.5, MEKK2mut PB1 HTS 5.0, MEKK2 WT-MEK5 112.0, UCH37 DUB inh 5.5, MEKK2wt confirm 100.0, MEKK2mut-MEK5 1.0 and MEKK3-MEK5 inh 100.0.
`COc1ccc(N2C(=O)c3cccc4cc(Br)cc(c34)C2=O)cc1` gave UBC13 inh -6.9, MEKK3 PB1 HTS 73.0*[inhibitor], Apaf1 inhib 3.7, MEKK2mut PB1 HTS -18.0, MEKK2 WT-MEK5 91.0, UCH37 DUB inh 1.5, MEKK2wt confirm 96.0, MEKK2mut-MEK5 -3.0 and MEKK3-MEK5 inh 97.0.
For COc1cc(O)c(C(CC(=O)N2CCCC(C)C2)c2ccc(N(C)C)cc2)c(OC)c1 (stereo not given) the results were UBC13 inh -5.7, MEKK3 PB1 HTS 127.0, Apaf1 inhib 14.8, MEKK2mut PB1 HTS 2.0, MEKK2 WT-MEK5 158.0*, UCH37 DUB inh -0.3, MEKK2wt confirm 103.0, MEKK2mut-MEK5 0.0 and MEKK3-MEK5 inh 101.0.
Screening O=C(Nc1ccc(-c2nc3ccccc3[nH]2)cc1)c1ccco1 returned UBC13 inh -1.1, MEKK3 PB1 HTS 103.0, Apaf1 inhib 1.1, MEKK2mut PB1 HTS -3.0, MEKK2 WT-MEK5 102.0 and UCH37 DUB inh -5.7.
For O=C(NCc1ccccc1F)Nc1ccc([N+](=O)[O-])cc1 the results were UBC13 inh -0.4, MEKK3 PB1 HTS 100.0, Apaf1 inhib -1.9, MEKK2mut PB1 HTS -1.0, MEKK2 WT-MEK5 99.0 and UCH37 DUB inh 0.6.
For Cc1c(C(=O)Nc2c(F)cccc2F)sc2ncn(CC(=O)N3CCCCC3)c(=O)c12 the results were UBC13 inh -5.4, MEKK3 PB1 HTS 101.0, Apaf1 inhib -4.3, MEKK2mut PB1 HTS -3.0, MEKK2 WT-MEK5 101.0 and UCH37 DUB inh 2.1.
Screening COc1ccc(Nc2cc(C)nc3c(C)cccc23)cc1OC returned UBC13 inh -2.7, MEKK3 PB1 HTS 111.0, Apaf1 inhib -2.5, MEKK2mut PB1 HTS 26.0*, MEKK2 WT-MEK5 116.0, UCH37 DUB inh 9.8, MEKK2wt confirm 109.0, MEKK2mut-MEK5 6.0 and MEKK3-MEK5 inh 105.0.
Screening COCCn1c(SCC(=O)Nc2ccc(C)cc2)nc2c(oc3ccccc32)c1=O returned UBC13 inh -18.0, MEKK3 PB1 HTS 113.0, Apaf1 inhib 2.1, MEKK2mut PB1 HTS 0.0, MEKK2 WT-MEK5 101.0 and UCH37 DUB inh 5.0.
`CN(CCO)c1nc(N)c(C#N)c(CC#N)c1C#N` gave UBC13 inh 4.9, MEKK3 PB1 HTS 92.0, Apaf1 inhib -10.9, MEKK2mut PB1 HTS -2.0, MEKK2 WT-MEK5 89.0 and UCH37 DUB inh 2.5.
Screening COc1cc(O)c2c(c1)OC(C)(C)CC2=O returned UBC13 inh 9.3, MEKK3 PB1 HTS 122.0*, Apaf1 inhib -0.7, MEKK2mut PB1 HTS 7.0, MEKK2 WT-MEK5 116.0, UCH37 DUB inh 4.1, MEKK2wt confirm 100.0, MEKK2mut-MEK5 0.0 and MEKK3-MEK5 inh 103.0.

Source: PubChem BioAssay (several laboratories)
